Assay [1] concerns the target T1, Histamine H4 receptor (Homo sapiens, UniProt Q9H3N8). The assay is described as follows: Agonist activity at human histamine H4 receptor expressed in Sf9 cells coexpressing RGS19 protein by steady-state GTPase assay. The assay is classed as functional. A digest of the protocol:
(§1)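 Sf9 membranes (10-20 μg protein/tube), washed and resuspended in 10 mM Tris-HCl pH 7.4. H2R as hH2R-GsαS fusion; H3R coexpressed with Giα2, Gβ1γ2, RGS4; H4R as hH4R-RGS19 fusion with Giα2, Gβ1γ2. Buffer: 50 mM Tris/HCl pH 7.4, MgCl2 (H2R 1.0 mM; H3R/H4R 5.0 mM), 100 μM EDTA, 100 μM ATP, 100 nM GTP, 100 μM AppNHp, creatine phosphate/kinase, 0.2% BSA; H4R plus 100 mM NaCl.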

The target of assay [2] is T2, Histamine H1 receptor (Homo sapiens, UniProt P35367). The assay is described as follows: Antagonist activity at human histamine H1 receptor expressed in Sf9 cells coexpressing RGS4 by steady-state GTPase assay. The assay is classed as functional. The procedure, abridged: (§2)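 Antagonist-mode steady-state GTPase assay in Sf9 membranes: H1R coexpressed with RGS4; H2R as GsαS fusion; H3R coexpressed with Giα2/Gβ1γ2/RGS4; H4R as RGS19 fusion with Giα2/Gβ1γ2. […] MgCl2: H1R/H2R 1.0 mM, H3R/H4R 5.0 mM; H4R plus 100 mM NaCl. [γ-32P]GTP hydrolysis measured over 20 min at 25 °C. pKB from nonlinear sigmoidal fits; duplicate runs.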

Assay [3] deals with T3, Histamine H2 receptor (Homo sapiens, UniProt P25021). Put plainly: Antagonist activity at human histamine H2 receptor expressed in Sf9 cells coexpressing GsalphaS protein by steady-state GTPase assay. The assay is classed as functional. A digest of the protocol: as §2
For assay [4], the target named is T4, Histamine H3 receptor (Homo sapiens, UniProt Q9Y5N1). Put plainly: Antagonist activity at human histamine H3 receptor expressed in Sf9 cells coexpressing Gialpha-2-Gbeta-1-gamma-2 and RGS4 proteins protein by steady-state GTPase assay. The assay is classed as functional. A digest of the protocol:
as §2

The species entered for assay [5] is Homo sapiens. Put plainly: Selectivity for human histamine H4 receptor over human histamine H3 receptor by steady-state GTPase assay.
Assay [6] deals with T2, Histamine H1 receptor. The assay is described as follows: Displacement of [3H]mepyramine from human histamine H1 receptor expressed in Sf9 cells. The procedure, abridged:
(§3)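 Competition binding on Sf9 membranes in 12.5 mM MgCl2, 1 mM EDTA, 75 mM Tris/HCl pH 7.4. Protein per tube: 50 μg (H1R, H3R), 120 μg (H4R), 250 μg (H2R). […] 60 min at 25 °C with shaking; PEI-treated GF/C filtration, cold washes, scintillation counting; one-site fits, duplicates.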
For orientation: Loss of bound radioactivity is the signal in a displacement assay; it reports binding, not function.

Assay [7] deals with T3, Histamine H2 receptor. The assay is described as follows: Displacement of [3H]tiotidine from human histamine H2 receptor expressed in Sf9 cells. The procedure, abridged:
as §3

Assay [8] has as its target T4, Histamine H3 receptor. The assay is described as follows: Displacement of [3H]N-alpah-methylhistamine from human histamine H3 receptor expressed in Sf9 cells. The procedure, abridged: as §3
Assay [9] addresses T1, Histamine H4 receptor. The assay is described as follows: Displacement of [3H]histamine from human histamine H4 receptor expressed in Sf9 cells. The procedure, abridged: as §3
The species named for assay [10] is Homo sapiens. Put plainly: Selectivity for human histamine H4 receptor over human histamine H1 receptor by radioligand displacement assay.
Assay [11] is filed under the species Homo sapiens. The assay is described as follows: Selectivity for human histamine H4 receptor over human histamine H2 receptor by radioligand displacement assay.
Assay [12] concerns the target T1, Histamine H4 receptor. The assay is described as follows: Agonist activity at human histamine H4 receptor expressed in Sf9 cell membrane coexpressing RGS19 protein by steady-state GTPase assay. The assay is classed as functional. A digest of the protocol: as §1

Each structure is given as a SMILES string. Where only a bound is given, the exact number is not on record here.

T1 sequence (Q9H3N8 whole entry, the tested form may be a part): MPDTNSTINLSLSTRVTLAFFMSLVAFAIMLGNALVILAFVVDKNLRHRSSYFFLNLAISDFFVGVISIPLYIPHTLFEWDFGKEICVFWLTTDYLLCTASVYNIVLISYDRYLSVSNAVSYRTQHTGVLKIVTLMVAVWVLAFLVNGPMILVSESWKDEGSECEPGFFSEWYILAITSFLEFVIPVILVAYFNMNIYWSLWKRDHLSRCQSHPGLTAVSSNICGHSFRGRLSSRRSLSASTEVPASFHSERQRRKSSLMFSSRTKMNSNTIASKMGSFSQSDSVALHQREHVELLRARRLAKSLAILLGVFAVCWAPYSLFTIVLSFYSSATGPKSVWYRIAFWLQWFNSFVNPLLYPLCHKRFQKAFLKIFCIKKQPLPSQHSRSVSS
T2 sequence (P35367 whole entry, the tested form may be a part): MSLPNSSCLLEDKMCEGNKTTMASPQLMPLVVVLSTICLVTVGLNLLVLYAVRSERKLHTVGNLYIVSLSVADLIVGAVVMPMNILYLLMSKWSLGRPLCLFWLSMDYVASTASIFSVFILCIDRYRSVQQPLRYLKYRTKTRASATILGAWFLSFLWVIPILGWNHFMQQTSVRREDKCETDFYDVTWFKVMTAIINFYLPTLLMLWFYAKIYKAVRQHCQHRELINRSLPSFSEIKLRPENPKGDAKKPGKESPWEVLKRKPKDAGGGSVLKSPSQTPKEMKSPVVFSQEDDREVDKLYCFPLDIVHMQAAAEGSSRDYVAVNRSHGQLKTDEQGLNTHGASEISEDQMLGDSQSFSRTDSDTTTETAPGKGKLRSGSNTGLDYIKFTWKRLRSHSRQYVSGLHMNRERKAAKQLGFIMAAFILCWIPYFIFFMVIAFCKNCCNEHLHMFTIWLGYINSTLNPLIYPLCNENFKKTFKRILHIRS
T4 sequence (Q9Y5N1 whole entry): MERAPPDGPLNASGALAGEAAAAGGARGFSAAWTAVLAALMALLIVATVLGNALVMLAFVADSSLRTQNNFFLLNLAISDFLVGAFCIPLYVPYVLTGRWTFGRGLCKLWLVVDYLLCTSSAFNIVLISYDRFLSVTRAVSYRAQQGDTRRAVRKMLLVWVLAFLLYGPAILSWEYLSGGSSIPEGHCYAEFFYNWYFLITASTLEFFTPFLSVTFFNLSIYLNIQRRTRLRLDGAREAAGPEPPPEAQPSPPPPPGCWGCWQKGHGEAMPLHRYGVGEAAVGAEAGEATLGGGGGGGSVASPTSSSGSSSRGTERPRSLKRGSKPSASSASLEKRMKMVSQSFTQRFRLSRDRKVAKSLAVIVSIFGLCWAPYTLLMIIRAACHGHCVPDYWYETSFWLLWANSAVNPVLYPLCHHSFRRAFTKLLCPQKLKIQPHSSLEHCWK
T3 sequence (P25021 whole entry): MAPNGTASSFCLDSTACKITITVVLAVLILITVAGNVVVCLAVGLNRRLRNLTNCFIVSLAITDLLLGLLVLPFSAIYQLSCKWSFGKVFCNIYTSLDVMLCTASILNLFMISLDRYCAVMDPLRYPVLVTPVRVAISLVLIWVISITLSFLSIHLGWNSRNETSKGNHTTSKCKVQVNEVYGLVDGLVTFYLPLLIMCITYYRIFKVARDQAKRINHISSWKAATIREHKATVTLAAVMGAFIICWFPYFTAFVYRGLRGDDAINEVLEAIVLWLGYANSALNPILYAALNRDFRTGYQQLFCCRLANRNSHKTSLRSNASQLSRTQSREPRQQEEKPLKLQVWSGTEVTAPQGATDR

For the molecule `N#C/N=C(/NCCCCc1c[nH]cn1)NCCSc1ccccc1`, at Histamine H4 receptor [1], a half-maximal effect (EC50) was put at 0.0339 µM. The values for the pKb at Histamine H1 receptor [2], on Histamine H2 receptor [3] and at Histamine H3 receptor [4] were less than 5, less than 5 and 6, respectively. The figures for the Selectivity ratio in the assay filed under Homo sapiens [5], in the assay listed under Homo sapiens [10] and in the assay filed under Homo sapiens [11] were 30, 450 and 70, respectively. For the same molecule, the Ki (usually the equilibrium dissociation constant of an inhibitor or competing ligand from its target) on Histamine H1 receptor [6] was 25.7 µM; on Histamine H2 receptor [7], 4.07 µM; at Histamine H3 receptor [8], 0.525 µM; at Histamine H4 receptor [9] it was 0.0575 µM. Also, at Histamine H4 receptor [12], the Activity is greater than 10 nM.
